PubChem BioAssay
Records with an inconclusive call do not appear.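 How the source made its calls, unless noted: active means growth inhibition above 25% in both replicates, a cutoff set 3 SD above the mean; inconclusive means above 25% in only one replicate; inactive means the rest.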

Columns and labels:
[1] = S. cerevisiae growth inhibition in permissive medium (OD615), pilot counter-assay for S. cerevisiae lifespan shortening project, permissive growth control (AID 705); conditions: OD615, 24 h, at 10 µM, active compounds read high
Summary of the method: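 System: Engineered DeaD yeast | Buffer or medium: SC raffinose/galactose permissive medium | Incubation: Cells pre-grown 4 h, then 24 h compound exposure, 30 °C humidified | Measured by: Absorbance (optical density) at 615 nm | Read-out: Reduction in yeast growth (OD615)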

[2] = S. cerevisiae growth inhibition in restrictive medium, OD615, pilot screen, restrictive growth control, yeast lifespan reduction project (AID 706;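 active means growth inhibition above a set limit, 3 SD over mean compound inhibition, in both replicates, cut at about 43% in these data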;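 further: modified DeaD lifespan yeast strain shifted to restrictive glucose medium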); conditions: OD615, 48 h, at 10 µM, active compounds read high
Summary of the method: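 Material: modified S. cerevisiae; Medium: glucose-based CSMM-D restrictive medium; Compound dosing: one concentration, 10 µM final, 0.25% DMSO; Incubation: 48 h compound exposure at 30 °C; Measured by: OD615.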

[3] = doxorubicin toxicity protection in MRP-1 cells – H69AR cells, CellTiter-Glo, duplicate, MRP-1 activator project, pilot screen (AID 807;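 active means viability increase at or above a cutoff of the median across tested compounds plus 3 SD, cut at about 8.5% in these data, passing the limit was not always enough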;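 further: compound pretreatment 18-22 h then 72 h combined with doxorubicin; 0% = doxorubicin alone and 100% = vehicle without doxorubicin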); conditions: H69AR viability with doxorubicin, CellTiter-Glo luminescence; at 10 µM; active compounds read high
[4] = viability of HCT116 without oncogenic beta-catenin – human colon tumor cells, pilot screen (AID 823;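 active means cell viability at or below a set limit in both duplicate runs, the limit being the all-compound median minus 4 SD, cut at about 23% in these data, passing the limit was not always enough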;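 further: 0% = wells killed by 20 µM Hyamine and 100% = untreated DMSO cell wells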); conditions: HCT116 beta-catenin knockout viability, CellTiter-Glo, 60 h; at 10 µM; active compounds read low
[5] = viability of PTEN-null HCT116 cells – cell-based, HCT116 clonal line, CellTiter-Glo, pilot screen (AID 824;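 active means viability at or below 27.92% in each of two runs, the all-compound median minus 4 SD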;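 further: 0% = 20 µM Hyamine control and 100% = vehicle cell control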); conditions: HCT116 PTEN-deleted viability, 60 h, at 10 µM, active compounds read low
[6] = RAM pathway blockade in budding yeast – dse1pr::URA3 reporter, 5-FOA selection, pilot screen (AID 869;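 active means inhibition over a set limit, the all-compound mean plus 3 SD, in both replicate runs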;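 further: 0% = DMSO wells with no growth and 100% = 10 µM 1-NA-PP1 with full growth; RAM network block rescues cells from 5-FOA so hits raise OD615 growth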); conditions: S. cerevisiae dse1pr::URA3 5-FOA growth, OD615, 2 d; at 10 µM; active compounds read high; strain carries analog-sensitive mutant Cbk1 kinase
[7] = RAM signaling pathway blockade in yeast – S. cerevisiae, Pdr1DBD-CYC8 efflux-inhibited sensitized strain, primary screen (AID 1298;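 active means RAM network inhibition above 8.4% in each of two replicates, 3 SD over the compound average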;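 further: 0% = DMSO untreated cells without growth and 100% = 10 µM 1-NA-PP1 full growth; higher means more yeast growth rescued from 5-FOA killing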); conditions: S. cerevisiae cbk1-as DSE1-URA3 strain, 5-FOA growth OD615, 2 d; at 50 µM; active compounds read high

CC(=O)Nc1ccc(NC(=O)CSc2nccn2Cc2ccccc2)cc1
inactive: growth inhibition [1] -0.94% | growth inhibition [2] 3.38% | viability increase [3] -1.64% | viability [4] 86.9% | viability [5] 88.8% | inhibition [6] -0.265% | RAM network inhibition [7] 0.96%

COc1ccccc1N(CC(O)CN1C(=O)NC(C)(C)C1=O)S(=O)(=O)c1ccc(C)cc1 (stereo not given)
inactive: growth inhibition [1] -7.72% | growth inhibition [2] -4.29% | viability increase [3] -0.66% | viability [4] 101% | viability [5] 99.9% | inhibition [6] 1.41% | RAM network inhibition [7] 5.03%

CN1C(=O)CS(=O)c2ccc(C(=O)NCCC3=CCCCC3)cc21 (stereo not given)
inactive: growth inhibition [1] 0.135% | growth inhibition [2] 0.3% | viability increase [3] -2.35% | viability [4] 81.3% | viability [5] 85% | inhibition [6] 0.265% | RAM network inhibition [7] 2.98%

Cn1cc(S(=O)(=O)Nc2ccc(F)cc2F)c(=O)n(C)c1=O
inactive: growth inhibition [1] -11.6% | growth inhibition [2] 0.815% | viability increase [3] 0.9% | viability [4] 98.8% | viability [5] 95% | inhibition [6] 1.39% | RAM network inhibition [7] 1.28%

CCOC(=O)Cc1nnc(NC(=O)C(CC)Sc2nc(C)cc(=O)[nH]2)s1 (stereo not given)
inactive: growth inhibition [1] 6.95% | growth inhibition [2] 22.4% | viability increase [3] -0.54% | viability [4] 83.4% | viability [5] 96.7% | inhibition [6] 2.96% | RAM network inhibition [7] 2.97%

O=P(O)(CCc1ccccn1)CN1CCOCC1
inactive: growth inhibition [1] -17.5% | growth inhibition [2] -15.6% | viability increase [3] 1.31% | viability [4] 92.6% | viability [5] 92.5% | inhibition [6] 2.73% | RAM network inhibition [7] 1.09%

CSc1nnc(NC(=O)c2cc3ccccc3oc2=O)s1
inactive: growth inhibition [1] -6.82% | growth inhibition [2] -6.74% | viability increase [3] -2.29% | viability [4] 93.8% | viability [5] 95.5% | inhibition [6] 1.24% | RAM network inhibition [7] 4.01%

COC(=O)c1c(C)nn(-c2ccccc2)c1N
inactive: growth inhibition [1] -12.5% | growth inhibition [2] -19.5% | viability increase [3] -1.39% | viability [4] 108% | viability [5] 98.5% | inhibition [6] 1.2% | RAM network inhibition [7] -0.37%

CCC(C)Sc1nc2c(cnn2-c2ccc(C)cc2)c(=O)[nH]1 (stereo not given)
inactive: growth inhibition [1] -13% | growth inhibition [2] -3.34% | viability increase [3] -3.06% | viability [4] 93.9% | viability [5] 88.9% | inhibition [6] 4.24% | RAM network inhibition [7] 0.41%

CSc1ccc(Cl)c(C(=O)NCc2ccco2)c1
inactive: growth inhibition [1] -3.93% | growth inhibition [2] 8.44% | viability increase [3] -3.7% | viability [4] 85.8% | viability [5] 81.6% | inhibition [6] 2.33% | RAM network inhibition [7] 5.31%

COc1cccc(C2=N/C(=C\N(C)C)C(=O)O2)c1
inactive: growth inhibition [1] 1.7% | growth inhibition [2] 11.6% | viability increase [3] -0.29% | viability [4] 94.7% | viability [5] 102% | inhibition [6] -0.855% | RAM network inhibition [7] 2.96%

CCOc1cccc(N2C(=O)CC(NCc3ccc(S(N)(=O)=O)cc3)C2=O)c1 (stereo not given)
inactive: growth inhibition [1] -14.7% | growth inhibition [2] -1.03% | viability increase [3] -1.3% | viability [4] 101% | viability [5] 94.7% | inhibition [6] 0.44% | RAM network inhibition [7] 2.35%

O=C(NC1CCCCCC1)C1CCCN1S(=O)(=O)c1cccc2cccnc12 (stereo not given)
inactive: growth inhibition [1] -10.1% | growth inhibition [2] -8% | viability increase [3] -0.87% | viability [4] 90.9% | viability [5] 92.1% | inhibition [6] 0.69% | RAM network inhibition [7] 3.74%

CCN(CC)C1=CC(=O)OC12CCCCC2
inactive: growth inhibition [1] -13.1% | growth inhibition [2] 0.735% | viability increase [3] -2.99% | viability [4] 98.5% | viability [5] 93.7% | inhibition [6] 2.08% | RAM network inhibition [7] 9.79%

COc1ccc(N(CC(=O)Nc2cccc(SC)c2)S(C)(=O)=O)cc1Cl
inactive: growth inhibition [1] -4.88% | growth inhibition [2] -9.05% | viability increase [3] -6.18% | viability [4] 77.7% | viability [5] 80.6% | inhibition [6] 0.975% | RAM network inhibition [7] 3.03%

CC1CCCCN1C(=O)c1ccc(S(=O)(=O)N2CCCCC2C)cc1 (stereo not given)
inactive: growth inhibition [1] -5.29% | growth inhibition [2] -15.2% | viability increase [3] -2.45% | viability [4] 96.7% | viability [5] 95.6% | inhibition [6] 1.99% | RAM network inhibition [7] 2.28%

CCOc1ccc(CCNc2cc(C)nc3ncnn23)cc1OCC
inactive: growth inhibition [1] -1.77% | growth inhibition [2] 4.5% | viability increase [3] -2.06% | viability [4] 90.3% | viability [5] 94.1% | inhibition [6] 1.71% | RAM network inhibition [7] 1.15%

CCOC(=O)N1CCN(C(=O)C2CCCN(Cc3nc(-c4ccc(Cl)cc4)oc3C)C2)CC1 (stereo not given)
inactive: growth inhibition [1] 2.57% | growth inhibition [2] -13.2% | viability increase [3] -4.13% | viability [4] 37.9% | viability [5] 46.5% | inhibition [6] 0.12% | RAM network inhibition [7] 3.55%

O=C(CC1Oc2ccccc2NC1=O)NCCc1ccccc1 (stereo not given)
inactive: growth inhibition [1] -0.525% | growth inhibition [2] 0.925% | viability increase [3] 0.98% | viability [4] 107% | viability [5] 105% | inhibition [6] 2.94% | RAM network inhibition [7] 9.58%

Cc1ccc(-c2nc(CS(=O)CC(=O)NCc3ccccn3)c(C)o2)cc1 (stereo not given)
inactive: growth inhibition [1] -5.48% | growth inhibition [2] 7.86% | viability increase [3] -1.49% | viability [4] 92.2% | viability [5] 90.7% | inhibition [6] 0.745% | RAM network inhibition [7] 1.38%

O=C(CNS(=O)(=O)c1cccs1)Nc1ccc2c(c1)OCCO2
inactive: growth inhibition [1] -22.3% | growth inhibition [2] -6.7% | viability increase [3] -1.78% | viability [4] 89.2% | viability [5] 90.9% | inhibition [6] 1.3% | RAM network inhibition [7] 0.67%

O=C(NCc1cccnc1)c1cccc(S(=O)(=O)N2CCOCC2)c1
inactive: growth inhibition [1] -7.59% | growth inhibition [2] 1.51% | viability increase [3] 0.32% | viability [4] 103% | viability [5] 101% | inhibition [6] 1.6% | RAM network inhibition [7] 0.62%

COc1ccc(S(=O)(=O)N2CCCN(S(=O)(=O)c3ccc(OC)cc3C)CC2)c(C)c1
inactive: growth inhibition [1] -12.6% | growth inhibition [2] -4.12% | viability increase [3] -6.52% | viability [4] 87.2% | viability [5] 84.7% | inhibition [6] -0.105% | RAM network inhibition [7] 3.22%

COc1cccc(-n2c(Cc3cc(=O)[nH]c(=O)[nH]3)nnc2SC(C)C)c1
inactive: growth inhibition [1] -12.3% | growth inhibition [2] 8.2% | viability increase [3] -0.34% | viability [4] 103% | viability [5] 100% | inhibition [6] 1.71% | RAM network inhibition [7] 3.35%

Cc1ccc(/C=N/n2c(C)nnc2C)cc1
inactive: growth inhibition [1] -5.29% | growth inhibition [2] -2.88% | viability increase [3] -1.74% | viability [4] 87.4% | viability [5] 99.1% | inhibition [6] 0.135% | RAM network inhibition [7] 0.41%
